Assay results as given in ChEMBL document CHEMBL1817650, “Fragment-based drug design and drug repositioning using multiple ligand simultaneous docking (MLSD): identifying celecoxib and template compounds as novel inhibitors of signal transducer and activator of transcription 3 (STAT3)” (J Med Chem, 2011).
The source made the active and inactive calls. The calls are words filed in the database; no cut-off is given here.

How the values were obtained:
HCT-116 [1] = experiment: Anticancer activity against human HCT116 cells after 72 hrs by MTT assay; format: functional, cell-based; conditions: HCT-116, 72 h
Procedure, shortened: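 HCT-116 cells, 3,000 per well, given escalating concentrations (5–160 μM or 1–75 μM depending on compound) in triplicate with 10% FBS. Incubation was 72 h at 37°C, then MTT viability read-out at 595 nm absorbance. IC50 was derived by curve fitting.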

HCT-116 [2] = experiment: Inhibition of STAT3 protein expression in COX2-negative human HCT116 cells at 10 to 50 uM after 24 hrs by Western blot analysis
[3] = molecular target: Signal transducer and activator of transcription 3 (Homo sapiens) (UniProt P40763); experiment: Inhibition of STAT3 SH2 domain phosphorylation at Tyr705 in COX2-negative human HCT116 cells after 24 hrs by Western blot analysis; conditions: HCT-116
Chain of Signal transducer and activator of transcription 3 (Homo sapiens) (P40763 whole entry, the tested form may be a part): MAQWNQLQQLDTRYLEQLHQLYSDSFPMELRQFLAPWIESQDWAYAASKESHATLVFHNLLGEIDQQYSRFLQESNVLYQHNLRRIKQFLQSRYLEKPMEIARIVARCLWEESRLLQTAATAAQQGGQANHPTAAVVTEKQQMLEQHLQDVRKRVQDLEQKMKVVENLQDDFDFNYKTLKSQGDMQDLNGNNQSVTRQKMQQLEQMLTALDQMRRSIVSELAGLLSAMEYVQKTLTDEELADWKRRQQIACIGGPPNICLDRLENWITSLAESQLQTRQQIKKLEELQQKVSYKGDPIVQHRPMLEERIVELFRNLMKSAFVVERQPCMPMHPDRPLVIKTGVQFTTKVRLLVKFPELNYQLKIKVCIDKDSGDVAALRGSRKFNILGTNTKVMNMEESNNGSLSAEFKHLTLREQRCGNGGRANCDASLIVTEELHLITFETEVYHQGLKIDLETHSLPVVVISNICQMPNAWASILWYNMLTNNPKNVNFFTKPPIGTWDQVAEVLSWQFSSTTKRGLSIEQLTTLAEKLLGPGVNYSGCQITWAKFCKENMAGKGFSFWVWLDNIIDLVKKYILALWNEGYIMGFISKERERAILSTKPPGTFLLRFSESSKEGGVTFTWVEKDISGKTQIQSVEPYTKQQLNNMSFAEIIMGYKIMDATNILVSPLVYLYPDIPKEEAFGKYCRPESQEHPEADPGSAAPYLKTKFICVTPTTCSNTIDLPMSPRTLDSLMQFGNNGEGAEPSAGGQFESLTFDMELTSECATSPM

[4] = molecular target: Signal transducer and activator of transcription 3 (Homo sapiens) (UniProt P40763); experiment: Inhibition of IL-6-induced STAT3 phosphorylation in human PANC1 cells at 25 to 50 µM pretreated 2 hrs prior to IL-6 challenge measured after 30 mins; format: cell-based; conditions: PANC-1
Procedure, shortened: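 PANC-1 cells were serum-starved for 24 h, then pretreated with 25 or 50 μM compound for 2 h. They were then stimulated with IL-6 at 50 ng/ml for 30 min, and STAT3 phosphorylation was assessed.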

[5] = molecular target: Signal transducer and activator of transcription 1 (Homo sapiens) (UniProt P42224); experiment: Inhibition of interferon gamma induced STAT1 phosphorylation in human PANC1 cells at […] pretreated 2 hrs prior to interferon-gamma challenge measured after 30; conditions: PANC-1
Chain of Signal transducer and activator of transcription 1 (Homo sapiens) (P42224 whole entry, looked up): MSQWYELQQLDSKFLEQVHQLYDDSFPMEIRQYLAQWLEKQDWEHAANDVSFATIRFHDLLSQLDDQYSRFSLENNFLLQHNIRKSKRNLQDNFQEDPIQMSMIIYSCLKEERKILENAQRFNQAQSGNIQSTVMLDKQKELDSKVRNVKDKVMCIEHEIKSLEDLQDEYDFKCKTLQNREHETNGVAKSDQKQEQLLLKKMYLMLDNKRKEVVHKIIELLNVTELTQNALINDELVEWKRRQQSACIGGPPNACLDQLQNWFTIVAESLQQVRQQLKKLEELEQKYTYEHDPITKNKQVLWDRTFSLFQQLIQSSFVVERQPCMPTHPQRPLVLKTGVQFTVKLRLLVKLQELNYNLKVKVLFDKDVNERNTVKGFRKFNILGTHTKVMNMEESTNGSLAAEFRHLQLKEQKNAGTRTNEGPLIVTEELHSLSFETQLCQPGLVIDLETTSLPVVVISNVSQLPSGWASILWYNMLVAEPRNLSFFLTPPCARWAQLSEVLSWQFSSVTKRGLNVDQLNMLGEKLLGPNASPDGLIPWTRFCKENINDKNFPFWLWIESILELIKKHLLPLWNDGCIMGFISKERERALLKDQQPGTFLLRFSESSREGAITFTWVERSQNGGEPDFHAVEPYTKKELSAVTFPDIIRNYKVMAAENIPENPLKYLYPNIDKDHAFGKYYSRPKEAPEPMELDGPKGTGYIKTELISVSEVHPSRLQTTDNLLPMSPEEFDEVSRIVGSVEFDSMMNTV

| IC50 (HCT-116 [1]) [µM] | inhibition [3] | inhibition [4] | inhibition [5] | Structure (SMILES) | inhibition (HCT-116 [2]) |
| --- | --- | --- | --- | --- | --- |
| 10.1 | Dose-dependent effect | – | – | NS(=O)(=O)c1ccc(-n2nc(C(=O)NN3CCCCC3)cc2-c2ccc(-c3ccccc3)cc2)cc1 | inactive |
| 9.7 | Dose-dependent effect | – | – | Cc1ccc(Cc2cc(-c3ccc(Br)cc3)n(-c3ccc(S(N)(=O)=O)cc3)n2)cc1 | inactive |
| 43.3 | Dose-dependent effect | Active | inactive | Cc1ccc(-c2cc(C(F)(F)F)nn2-c2ccc(S(N)(=O)=O)cc2)cc1 [CELECOXIB] | inactive |
